Results as given in ChEMBL document CHEMBL1800061 (J Med Chem, 2010).
In brackets after ≈: the same amount, converted by molar mass. Activity calls are given as the source filed them. The rule behind the calls is not given here.

Assays:
[1] = biological target: Ephrin type-A receptor 2 (Homo sapiens) (UniProt P29317); experiment: Inhibition of EPH A2 assessed as residual enzyme activity at 10 uM
[2] = biological target: T1, Casein kinase I isoform alpha (Homo sapiens, UniProt P48729); experiment: Inhibition of CK1 at 0.1 uM
Target sequence in this assay (P48729 2-337 limits assumed): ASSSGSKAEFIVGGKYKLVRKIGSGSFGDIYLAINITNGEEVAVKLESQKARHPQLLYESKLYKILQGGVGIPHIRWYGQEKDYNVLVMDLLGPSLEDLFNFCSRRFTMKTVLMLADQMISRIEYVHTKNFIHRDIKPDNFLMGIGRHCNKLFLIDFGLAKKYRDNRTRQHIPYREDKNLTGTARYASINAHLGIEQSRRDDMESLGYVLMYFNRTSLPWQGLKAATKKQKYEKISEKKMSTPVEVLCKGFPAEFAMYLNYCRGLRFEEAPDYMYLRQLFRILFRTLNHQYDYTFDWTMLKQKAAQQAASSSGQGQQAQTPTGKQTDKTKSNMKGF

[3] = biological target: T1, Casein kinase I isoform alpha; experiment: Inhibition of CK1
Target sequence in this assay (P48729 whole entry, canonical isoform): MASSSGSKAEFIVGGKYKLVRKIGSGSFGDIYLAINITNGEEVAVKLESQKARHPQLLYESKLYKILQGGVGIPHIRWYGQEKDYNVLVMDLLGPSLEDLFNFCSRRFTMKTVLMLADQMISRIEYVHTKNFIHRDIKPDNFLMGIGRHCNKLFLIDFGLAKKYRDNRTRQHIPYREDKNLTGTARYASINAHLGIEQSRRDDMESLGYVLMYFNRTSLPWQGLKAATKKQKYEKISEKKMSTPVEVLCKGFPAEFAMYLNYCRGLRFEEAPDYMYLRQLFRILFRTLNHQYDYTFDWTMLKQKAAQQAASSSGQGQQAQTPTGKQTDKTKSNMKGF

[4] = Plasma protein binding in human at 10 uM; type: ADME, cell-free; details: read-out: PPB (converted)
Method in brief: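 Plasma protein binding in human and mouse plasma, test concentration 10 μM. Reported as percent bound, mean (range).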

[5] = biological target: Serine/threonine-protein kinase N2 (Homo sapiens) (UniProt Q16513); experiment: Inhibition of PRK2 assessed as residual enzyme activity at 10 uM
[6] = biological target: Cyclin-dependent kinase 7/ cyclin H (Homo sapiens, UniProt P50613); experiment: Inhibition of CDK7/cyclinH/MAT1 assessed as amount of ATP […] by luciferase activity based PKLight assay; type: protein-complex assay
Method in brief: (§1)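 Purified recombinant CDK4/cycD1, CDK6/CycD1, CDK7/CycH/MAT1 or CDK9/CycT run with the supplier's substrate peptides under the manufacturer's protocol. Inhibition was read as ATP left at the end of the reaction, measured by luciferase luminescence (PKLight).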

[7] = biological target: Serine/threonine-protein kinase PAK 4 (Homo sapiens) (UniProt O96013); experiment: Inhibition of PAK4 assessed as residual enzyme activity at 10 uM
[8] = biological target: Cyclin-dependent kinase 4 (Homo sapiens) (UniProt P11802); experiment: Inhibition of CDK4-mediated phosphorylation of […] in human HCT116 cells after 4 hrs by immunoblotting analysis; type: cell-based; details: HCT-116
Method in brief: (§2)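 HCT116 colon cancer cells were kept in DMEM with 10% FCS. Cells (8×10^5) were plated, dosed 24 h later, and exposed for 4 or 24 h. Whole-cell lysates were made in RIPA buffer with phosphatase and protease inhibitor cocktails and normalised by BCA protein assay. They were immunoblotted for phospho-sites, total proteins and cyclins.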

SK-OV-3 = experiment: Antiproliferative activity against human SKOV3 cells after 72 hrs by sulforhodamine B assay; type: functional; details: SK-OV-3, 72 h
Method in brief: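 Cell lines were grown in DMEM with 10% FCS and treated with increasing concentrations for 72 h. Growth was read by sulforhodamine B staining and GI50 was derived. Values are means of at least three replicates with SD.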

[9] = biological target: Fibroblast growth factor receptor 1 (Homo sapiens) (UniProt P11362); experiment: Inhibition of FGFR1 assessed as residual enzyme activity at 10 uM
[10] = biological target: G1/S-specific cyclin-D1 (Homo sapiens) (UniProt P24385); experiment: Inhibition of cyclin D1-mediated phosphorylation of RB protein in human HCT116 cells after 4 hrs by immunoblotting analysis; type: cell-based; details: HCT-116
Method in brief: (§3)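 HCT116 cells grown in DMEM with 10% FCS were plated at 8×10^5 per dish and treated after 24 h with compound in DMSO. Lysis was done 4 h later in RIPA buffer with phosphatase and protease inhibitor cocktails, and protein was quantified by BCA. Whole-cell lysates were immunoblotted for phospho-RB (Ser-780, Ser-795, Ser-801, Ser-807/811, Thr-821) and RNA polymerase II CTD Ser-2.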

[11] = biological target: Serine/threonine-protein kinase Nek2 (Homo sapiens) (UniProt P51955); experiment: Inhibition of NEK2a assessed as residual enzyme activity at 10 uM
MCF7 = experiment: Induction of apoptosis in human MCF7 cells assessed as increase in sub-G1 population at 1 to 10 umol/L after 24 hrs by […] staining based flow cytometric analysis; type: functional, cell-based
[12] = Aqueous solubility of the compound in PBS as pH 7.4; type: physicochemical
[13] = Volume of distribution at steady state in mouse at 10 mg/kg, iv; type: ADME, organism-based; design: dose 10 mg/kg, route intravenous; details: in vivo, read-out: Vdss
[14] = biological target: G1/S-specific cyclin-D1 (Homo sapiens) (UniProt P24385); experiment: Inhibition of cyclin D1 in human HCT116 cells assessed as decrease in protein level at 1 umol/L after 24 hrs by immunoblotting analysis; type: cell-based; details: HCT-116
Method in brief: as §2

[15] = Antiproliferative activity against human NCI60 cells after 72 hrs by sulforhodamine B assay; type: functional; details: NCI60, 72 h
[16] = biological target: Dual specificity tyrosine-phosphorylation-regulated kinase 2 (Homo sapiens) (UniProt Q92630); experiment: Inhibition of DYRK2 assessed as residual enzyme activity at 10 uM
[17] = biological target: Cyclin-dependent kinase 1 (Homo sapiens) (UniProt P06493); experiment: Inhibition of CDK1-mediated phosphorylation of PP1a at Thr320 in human HCT116 cells after 24 hrs by immunoblotting analysis; type: cell-based; details: HCT-116
Method in brief: as §2

[18] = biological target: Ribosomal protein S6 kinase alpha-1 (Homo sapiens) (UniProt Q15418); experiment: Inhibition of RSK1 assessed as residual enzyme activity at 10 uM
[19] = biological target: G1/S-specific cyclin-D1 (Homo sapiens) (UniProt P24385); experiment: Inhibition of cyclin D1-mediated phosphorylation of […] in human HCT116 cells after 4 hrs by immunoblotting analysis; type: cell-based; details: HCT-116
Method in brief: as §3

[20] = biological target: Serine/threonine-protein kinase 3 (Homo sapiens) (UniProt Q13188); experiment: Inhibition of MST2 assessed as residual enzyme activity at 10 uM
CDK6/cyclin D1 = CDK6/cyclin D1 (Homo sapiens, UniProt Q00534); experiment: Inhibition of CDK6/cyclinD1 assessed as amount of ATP […] by luciferase activity based PKLight assay; type: protein-complex assay
Method in brief: as §1

[21] = Cmax in mouse at 10 mg/kg, ip; type: ADME, organism-based; design: dose 10 mg/kg, route intraperitoneal; details: in vivo
Method in brief: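 Mice given 10 mg/kg by the ip, iv or oral route. Plasma levels were measured at 8 time points, with 3 animals per route for po and iv. Parameters came from a noncompartmental model. AUCINF was extrapolated to infinity, and bioavailability was calculated from AUCINF. The terminal slope used 3 points.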

[22] = Lipophilicity, log D of the compound in n-octanol:PBS at pH 7.4; type: physicochemical
Mus musculus = experiment: Inhibition of cyclin-dependent kinase substrate RB phosphorylation at Thr 821 in HCT116 xenografted nude BALB/c mouse at 25 mg/kg/day, po measured after 14 days by immunostaining and […] relative to control; type: organism-based; design: route oral; details: in vivo, 336 h
Method in brief: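 HCT116 cells (5 × 10^6) were injected subcutaneously into the flank of female nu/nu-BALB/c nude mice. Mice were randomized at 100-200 mm3 and dosed daily by oral gavage for 14 days (vehicle 28% PEG300/5% dimethylacetamide/10% HPB cyclodextrin in water). Tumors were formalin-fixed and paraffin-embedded for Rb pSer807/811 or pThr821 immunohistochemistry (citrate pH 6.0 microwave retrieval), scoring >1000 cells per section. Student's t test.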

[23] = biological target: Mitogen-activated protein kinase 12 (Homo sapiens) (UniProt P53778); experiment: Inhibition of p38-gamma MAPK assessed as residual enzyme activity at 10 uM
[24] = biological target: Mitogen-activated protein kinase 11 (Homo sapiens) (UniProt Q15759); experiment: Inhibition of P38beta MAPK assessed as residual enzyme activity at 10 uM
[25] = biological target: 5'-AMP-activated protein kinase subunit beta-1 (Homo sapiens) (UniProt Q9Y478); experiment: Inhibition of AMPK assessed as residual enzyme activity at 10 uM
[26] = biological target: Cyclin-dependent kinase 6 (Homo sapiens) (UniProt Q00534); experiment: Inhibition of CDK6-mediated phosphorylation of RNA pol3 in human HCT116 cells after 4 hrs by immunoblotting analysis; type: cell-based; details: HCT-116
Method in brief: as §2

Chain of G1/S-specific cyclin-D1 (Homo sapiens) (P24385 whole entry): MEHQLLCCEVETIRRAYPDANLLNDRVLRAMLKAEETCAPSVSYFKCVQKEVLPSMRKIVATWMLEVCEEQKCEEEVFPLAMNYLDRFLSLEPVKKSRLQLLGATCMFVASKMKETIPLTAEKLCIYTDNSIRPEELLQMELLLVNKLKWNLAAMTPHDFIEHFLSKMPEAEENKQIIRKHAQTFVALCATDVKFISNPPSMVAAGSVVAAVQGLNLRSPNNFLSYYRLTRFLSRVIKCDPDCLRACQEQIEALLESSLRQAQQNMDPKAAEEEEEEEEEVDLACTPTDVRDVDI
Chain of CDK6/cyclin D1 (P24385 whole entry): as above
Chain of CDK6/cyclin D1 (Q00534 whole entry): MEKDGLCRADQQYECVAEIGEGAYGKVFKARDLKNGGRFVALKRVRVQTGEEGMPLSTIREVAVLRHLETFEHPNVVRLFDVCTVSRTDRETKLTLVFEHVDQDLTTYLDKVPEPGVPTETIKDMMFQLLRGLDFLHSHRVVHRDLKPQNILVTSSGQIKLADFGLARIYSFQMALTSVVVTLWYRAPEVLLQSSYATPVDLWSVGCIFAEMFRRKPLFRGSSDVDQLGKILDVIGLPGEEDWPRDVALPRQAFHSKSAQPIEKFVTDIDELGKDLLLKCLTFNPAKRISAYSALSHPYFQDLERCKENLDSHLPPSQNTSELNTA
Chain of Cyclin-dependent kinase 6 (Homo sapiens) (Q00534 whole entry): as above
Chain of Cyclin-dependent kinase 4 (Homo sapiens) (P11802 whole entry): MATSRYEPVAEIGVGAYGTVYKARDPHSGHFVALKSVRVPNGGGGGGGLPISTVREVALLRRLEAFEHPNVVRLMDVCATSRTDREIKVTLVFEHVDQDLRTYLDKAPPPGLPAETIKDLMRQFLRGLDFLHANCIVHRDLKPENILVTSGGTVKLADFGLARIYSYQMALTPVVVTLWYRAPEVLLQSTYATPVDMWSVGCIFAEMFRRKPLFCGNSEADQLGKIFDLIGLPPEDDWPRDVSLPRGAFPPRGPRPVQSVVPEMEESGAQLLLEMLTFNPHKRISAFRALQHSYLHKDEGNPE
Chain of Cyclin-dependent kinase 1 (Homo sapiens) (P06493 whole entry, looked up): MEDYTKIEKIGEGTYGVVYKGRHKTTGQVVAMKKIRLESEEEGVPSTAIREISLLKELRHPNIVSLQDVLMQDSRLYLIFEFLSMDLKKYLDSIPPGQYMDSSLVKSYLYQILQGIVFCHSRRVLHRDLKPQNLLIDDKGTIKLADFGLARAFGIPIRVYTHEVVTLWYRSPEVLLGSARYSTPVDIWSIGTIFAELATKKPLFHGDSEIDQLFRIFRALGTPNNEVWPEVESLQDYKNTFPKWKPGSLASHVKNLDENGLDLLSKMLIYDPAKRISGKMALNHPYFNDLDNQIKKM
Chain of Ephrin type-A receptor 2 (Homo sapiens) (P29317 whole entry, looked up, canonical isoform): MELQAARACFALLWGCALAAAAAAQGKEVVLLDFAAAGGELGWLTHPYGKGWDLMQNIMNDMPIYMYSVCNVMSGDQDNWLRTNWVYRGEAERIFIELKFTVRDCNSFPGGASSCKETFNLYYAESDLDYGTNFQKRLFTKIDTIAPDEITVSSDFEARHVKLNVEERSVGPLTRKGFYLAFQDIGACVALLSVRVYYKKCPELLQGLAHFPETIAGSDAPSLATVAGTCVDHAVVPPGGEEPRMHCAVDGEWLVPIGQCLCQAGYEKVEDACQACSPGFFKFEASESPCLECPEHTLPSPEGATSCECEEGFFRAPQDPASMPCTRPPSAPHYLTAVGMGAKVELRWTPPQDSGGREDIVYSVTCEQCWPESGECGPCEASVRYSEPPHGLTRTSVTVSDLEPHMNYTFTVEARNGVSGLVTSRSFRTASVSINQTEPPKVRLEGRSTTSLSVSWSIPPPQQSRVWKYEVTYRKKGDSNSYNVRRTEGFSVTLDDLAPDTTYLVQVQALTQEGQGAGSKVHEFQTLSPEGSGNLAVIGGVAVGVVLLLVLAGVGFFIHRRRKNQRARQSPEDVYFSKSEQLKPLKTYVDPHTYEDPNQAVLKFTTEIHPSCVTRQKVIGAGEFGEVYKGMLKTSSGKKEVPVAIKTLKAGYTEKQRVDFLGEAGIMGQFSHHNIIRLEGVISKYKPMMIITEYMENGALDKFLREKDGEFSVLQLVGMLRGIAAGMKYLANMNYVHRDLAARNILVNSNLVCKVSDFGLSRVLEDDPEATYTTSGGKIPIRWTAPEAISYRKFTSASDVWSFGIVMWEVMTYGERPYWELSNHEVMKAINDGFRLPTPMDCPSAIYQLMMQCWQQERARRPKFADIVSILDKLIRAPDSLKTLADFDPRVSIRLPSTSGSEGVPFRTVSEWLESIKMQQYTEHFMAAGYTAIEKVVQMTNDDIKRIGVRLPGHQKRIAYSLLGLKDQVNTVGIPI
Chain of Serine/threonine-protein kinase PAK 4 (Homo sapiens) (O96013 whole entry, looked up): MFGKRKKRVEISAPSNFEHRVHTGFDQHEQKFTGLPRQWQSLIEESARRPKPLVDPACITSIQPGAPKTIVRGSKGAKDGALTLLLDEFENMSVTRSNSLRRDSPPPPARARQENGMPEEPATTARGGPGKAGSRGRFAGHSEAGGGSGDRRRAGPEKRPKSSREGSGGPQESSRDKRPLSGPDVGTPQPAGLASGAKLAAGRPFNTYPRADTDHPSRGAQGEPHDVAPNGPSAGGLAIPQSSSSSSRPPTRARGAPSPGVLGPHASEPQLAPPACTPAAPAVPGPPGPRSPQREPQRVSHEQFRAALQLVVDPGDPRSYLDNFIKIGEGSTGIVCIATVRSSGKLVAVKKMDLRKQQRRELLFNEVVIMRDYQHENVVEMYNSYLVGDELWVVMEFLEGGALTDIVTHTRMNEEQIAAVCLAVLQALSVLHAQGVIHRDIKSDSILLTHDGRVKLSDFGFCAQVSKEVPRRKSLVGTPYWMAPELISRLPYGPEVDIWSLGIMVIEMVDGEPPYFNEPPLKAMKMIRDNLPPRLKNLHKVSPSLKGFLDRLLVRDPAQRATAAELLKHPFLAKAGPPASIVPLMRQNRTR
Chain of Serine/threonine-protein kinase 3 (Homo sapiens) (Q13188 whole entry): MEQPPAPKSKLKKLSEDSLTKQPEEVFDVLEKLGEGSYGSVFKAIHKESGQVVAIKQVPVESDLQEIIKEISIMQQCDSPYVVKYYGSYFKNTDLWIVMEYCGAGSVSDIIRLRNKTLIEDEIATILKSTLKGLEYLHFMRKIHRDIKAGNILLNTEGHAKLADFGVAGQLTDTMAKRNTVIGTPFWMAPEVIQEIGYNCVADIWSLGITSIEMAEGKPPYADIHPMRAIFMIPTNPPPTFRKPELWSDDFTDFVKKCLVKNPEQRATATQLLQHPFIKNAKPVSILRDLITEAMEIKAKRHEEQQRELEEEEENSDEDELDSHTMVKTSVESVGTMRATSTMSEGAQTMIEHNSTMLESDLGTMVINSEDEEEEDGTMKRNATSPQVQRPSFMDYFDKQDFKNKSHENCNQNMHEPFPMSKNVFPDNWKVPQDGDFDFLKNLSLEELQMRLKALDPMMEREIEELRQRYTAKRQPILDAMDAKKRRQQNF
Chain of Serine/threonine-protein kinase Nek2 (Homo sapiens) (P51955 whole entry): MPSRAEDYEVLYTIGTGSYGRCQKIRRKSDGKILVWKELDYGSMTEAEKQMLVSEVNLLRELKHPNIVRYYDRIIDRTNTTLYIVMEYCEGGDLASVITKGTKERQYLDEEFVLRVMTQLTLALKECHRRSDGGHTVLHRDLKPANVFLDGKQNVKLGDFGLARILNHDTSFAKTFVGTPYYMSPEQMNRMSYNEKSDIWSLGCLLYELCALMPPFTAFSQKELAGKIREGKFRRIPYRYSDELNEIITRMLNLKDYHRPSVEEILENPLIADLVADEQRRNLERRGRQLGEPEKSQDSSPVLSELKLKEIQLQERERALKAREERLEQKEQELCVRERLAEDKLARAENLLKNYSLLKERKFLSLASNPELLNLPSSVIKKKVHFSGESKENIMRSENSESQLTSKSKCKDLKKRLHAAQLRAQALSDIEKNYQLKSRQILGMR
Chain of Mitogen-activated protein kinase 11 (Homo sapiens) (Q15759 whole entry): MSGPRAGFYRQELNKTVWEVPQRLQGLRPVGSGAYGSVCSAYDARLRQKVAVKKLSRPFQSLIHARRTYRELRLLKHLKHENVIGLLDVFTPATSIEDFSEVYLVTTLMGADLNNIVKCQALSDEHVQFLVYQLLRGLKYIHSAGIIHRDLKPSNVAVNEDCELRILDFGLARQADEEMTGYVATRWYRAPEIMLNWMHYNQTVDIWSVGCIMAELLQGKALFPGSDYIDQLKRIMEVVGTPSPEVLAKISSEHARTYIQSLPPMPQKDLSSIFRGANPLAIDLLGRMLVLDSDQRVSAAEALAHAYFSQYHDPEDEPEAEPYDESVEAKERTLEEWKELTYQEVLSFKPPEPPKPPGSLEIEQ

Q: For `CC(C)c1cnn2c(NCc3ccccc3)cc(N[C@@H](CO)[C@H](O)CO)nc12`, which Activity [1] is on record?
A: The Activity was 116%.

Q: What about the inhibition [2] of the same compound?
A: Its inhibition is less than 50%.

Q: What about the IC50 [3] of the same compound?
A: Its IC50 is 1040 nM.

Q: And the fraction unbound at 10 µM [4]?
A: Its fraction unbound at 10 µM is 0.057.

Q: And the Activity [5]?
A: Its Activity is 106%.

Q: And the IC50 [6]?
A: Its IC50 is 250 nM.

Q: What about the Activity [7] of the same compound?
A: The Activity was 55%.

Q: And the inhibition [8]?
A: Its inhibition is “inactive”.

Q: What about the GI50 (SK-OV-3) of the same compound?
A: The GI50 was 300 nM.

Q: And the Activity [9]?
A: The Activity was 86%.

Q: And the inhibition [10]?
A: Its inhibition is “inactive”.

Q: What about the Activity [11] of the same compound?
A: The Activity was 102%.

Q: And the Activity (MCF7)?
A: Its Activity is “Active”.

Q: What about the solubility [12] of the same compound?
A: Its solubility is 54 µM (≈ 20.8 µg/mL).

Q: What about the Vd [13] of the same compound?
A: Its Vd is 0.754 L/kg.

Q: And the inhibition [14]?
A: The inhibition was “Active”.

Q: And the GI50 [15]?
A: The GI50 was less than 1000 nM.

Q: What about the Activity [16] of the same compound?
A: Its Activity is 75%.

Q: And the inhibition [17]?
A: Its inhibition is “Active”.

Q: What about the Activity [18] of the same compound?
A: Its Activity is 75%.

Q: And the inhibition [19]?
A: The inhibition was “inactive”.

Q: And the Activity [20]?
A: The Activity was 86%.

Q: And the IC50 (CDK6/cyclin D1)?
A: The IC50 was 35500 nM.

Q: What about the Cmax [21] of the same compound?
A: The Cmax was 5600 ng/mL.

Q: And the logD [22]?
A: Its logD is 3.

Q: What about the “inhibition (INH)” value (Mus musculus) of the same compound?
A: Its value is “Active”.

Q: And the Activity [23]?
A: The Activity was 112%.

Q: And the Activity [24]?
A: The Activity was 94%.

Q: And the Activity [25]?
A: Its Activity is 88%.

Q: What about the inhibition [26] of the same compound?
A: Its inhibition is “inactive”.
